Test results as given in PMC3574199 (Bioorganic & medicinal chemistry, 2012).

What was measured:
Type in all cases: biochemical
murine macrophage iNOS = murine macrophage iNOS (Mus musculus, UniProt P29477); assay: Nitric oxide hemoglobin capture assay, iNOS; conditions: for selectivity n/i: ratio of Ki (iNOS) to Ki (nNOS)
rat nNOS = rat nNOS (Rattus norvegicus, UniProt P29476); assay: Nitric oxide hemoglobin capture assay, nNOS
Outline: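 Recombinant rat nNOS was expressed in E. coli. Assays ran at room temperature in 100 mM Hepes pH 7.4 with 10 µM L-arginine, 1.6 mM CaCl2, 11.6 µg/mL calmodulin, 100 µM DTT, 100 µM NADPH, 6.5 µM H4B and 3.0 µM oxyhemoglobin. Enzyme addition started the reaction, and initial rates came from NO-hemoglobin formation at 401 nm over 60 sec. Ki = IC50/(1+[S]/Km), Km 1.3 µM.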

bovine eNOS = bovine eNOS (Bos taurus, UniProt P29473); assay: Nitric oxide hemoglobin capture assay, eNOS; conditions: for selectivity n/e: ratio of Ki (eNOS) to Ki (nNOS)

Sequence of rat nNOS (P29476 whole entry): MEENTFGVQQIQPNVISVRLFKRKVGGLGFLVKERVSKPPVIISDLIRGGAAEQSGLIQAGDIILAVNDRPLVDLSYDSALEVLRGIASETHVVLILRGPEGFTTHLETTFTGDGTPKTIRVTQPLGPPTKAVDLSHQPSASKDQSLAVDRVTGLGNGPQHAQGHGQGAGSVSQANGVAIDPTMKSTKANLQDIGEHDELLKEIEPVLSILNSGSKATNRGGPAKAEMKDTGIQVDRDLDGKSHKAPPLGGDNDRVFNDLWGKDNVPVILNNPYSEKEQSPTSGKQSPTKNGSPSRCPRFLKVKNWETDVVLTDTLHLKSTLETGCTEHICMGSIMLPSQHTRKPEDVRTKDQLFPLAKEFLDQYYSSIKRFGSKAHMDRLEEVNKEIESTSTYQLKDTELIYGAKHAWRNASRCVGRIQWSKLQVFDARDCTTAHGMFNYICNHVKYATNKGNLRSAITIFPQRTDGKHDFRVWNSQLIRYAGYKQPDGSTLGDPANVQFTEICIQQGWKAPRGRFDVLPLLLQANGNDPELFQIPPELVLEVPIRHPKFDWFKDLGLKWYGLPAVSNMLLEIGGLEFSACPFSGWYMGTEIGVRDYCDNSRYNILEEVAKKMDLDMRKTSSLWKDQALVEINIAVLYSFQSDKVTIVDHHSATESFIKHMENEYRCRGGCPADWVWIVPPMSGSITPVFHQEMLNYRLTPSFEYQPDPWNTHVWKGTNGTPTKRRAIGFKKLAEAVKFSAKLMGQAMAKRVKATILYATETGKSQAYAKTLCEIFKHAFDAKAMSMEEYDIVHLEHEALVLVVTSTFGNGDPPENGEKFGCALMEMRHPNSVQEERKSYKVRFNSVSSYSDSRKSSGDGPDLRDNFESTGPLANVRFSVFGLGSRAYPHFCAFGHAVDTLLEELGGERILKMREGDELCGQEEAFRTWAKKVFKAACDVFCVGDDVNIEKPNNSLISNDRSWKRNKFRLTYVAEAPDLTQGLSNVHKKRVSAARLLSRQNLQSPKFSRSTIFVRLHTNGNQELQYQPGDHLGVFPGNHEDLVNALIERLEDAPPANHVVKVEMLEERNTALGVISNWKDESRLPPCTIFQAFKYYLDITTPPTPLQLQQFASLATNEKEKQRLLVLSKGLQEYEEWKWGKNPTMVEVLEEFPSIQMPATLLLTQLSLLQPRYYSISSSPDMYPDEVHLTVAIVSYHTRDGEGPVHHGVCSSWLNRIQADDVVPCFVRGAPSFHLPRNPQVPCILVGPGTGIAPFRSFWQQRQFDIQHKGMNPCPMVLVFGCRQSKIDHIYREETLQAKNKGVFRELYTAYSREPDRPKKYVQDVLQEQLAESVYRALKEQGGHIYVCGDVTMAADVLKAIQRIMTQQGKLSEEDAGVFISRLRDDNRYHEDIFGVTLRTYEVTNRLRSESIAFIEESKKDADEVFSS
Sequence of murine macrophage iNOS (P29477 whole entry): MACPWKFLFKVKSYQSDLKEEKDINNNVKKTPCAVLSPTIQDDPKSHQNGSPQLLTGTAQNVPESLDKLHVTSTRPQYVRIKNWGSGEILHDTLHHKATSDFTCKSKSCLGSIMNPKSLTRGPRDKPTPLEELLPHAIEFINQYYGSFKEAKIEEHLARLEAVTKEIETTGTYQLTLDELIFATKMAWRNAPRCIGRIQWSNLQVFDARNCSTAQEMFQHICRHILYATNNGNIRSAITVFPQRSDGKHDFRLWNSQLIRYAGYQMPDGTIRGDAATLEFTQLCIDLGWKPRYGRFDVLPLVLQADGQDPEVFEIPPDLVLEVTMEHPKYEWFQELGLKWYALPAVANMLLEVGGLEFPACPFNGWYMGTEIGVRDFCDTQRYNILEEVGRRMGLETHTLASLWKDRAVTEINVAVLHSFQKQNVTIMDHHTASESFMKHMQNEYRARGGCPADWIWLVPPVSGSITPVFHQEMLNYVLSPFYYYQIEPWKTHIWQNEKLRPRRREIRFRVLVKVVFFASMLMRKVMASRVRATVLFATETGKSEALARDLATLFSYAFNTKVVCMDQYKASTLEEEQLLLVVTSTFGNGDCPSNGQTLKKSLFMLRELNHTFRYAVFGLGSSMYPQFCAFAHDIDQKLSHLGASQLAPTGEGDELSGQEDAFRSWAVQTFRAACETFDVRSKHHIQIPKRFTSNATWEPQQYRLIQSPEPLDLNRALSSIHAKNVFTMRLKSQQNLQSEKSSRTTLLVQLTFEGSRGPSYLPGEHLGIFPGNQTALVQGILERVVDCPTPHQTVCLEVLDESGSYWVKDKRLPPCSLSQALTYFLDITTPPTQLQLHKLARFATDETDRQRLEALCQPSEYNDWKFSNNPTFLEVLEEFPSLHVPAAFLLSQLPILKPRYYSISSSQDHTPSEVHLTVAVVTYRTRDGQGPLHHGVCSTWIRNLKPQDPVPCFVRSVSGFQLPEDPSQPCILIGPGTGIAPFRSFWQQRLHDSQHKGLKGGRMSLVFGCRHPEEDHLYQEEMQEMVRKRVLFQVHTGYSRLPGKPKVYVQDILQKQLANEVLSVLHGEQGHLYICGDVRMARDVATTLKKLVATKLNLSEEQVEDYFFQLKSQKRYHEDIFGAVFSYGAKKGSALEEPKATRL

Question: What does the source list for `Cc1cc(N)nc(C[C@@H]2CNC[C@@H]2OCCNC(C)Cc2cccc(F)c2)c1.Cl` (mixture of isomers) [(±) 2e, 6-(((3R,4R)-4-(2-(((R/S)-1-(3-fluorophenyl)propan-2-yl)amino)ethoxy)pyrrolidin-3-yl)methyl)-4-methylpyridin-2-amine]?
Answer: Ki (murine macrophage iNOS): 10.2 µM; selectivity n/i (murine macrophage iNOS): 220; Ki (rat nNOS): 46 nM; Ki (bovine eNOS): 68 µM; selectivity n/e (bovine eNOS): 1500

Question: Which results are given for `Cc1cccc(C2CC2NCCO[C@H]2CNC[C@H]2Cc2cc(C)cc(N)n2)c1` (mixture of isomers) [(±) 2c, 4-Methyl-6-(((3R,4R)-4-(2-((1S,2R/1R,2S)-2-m-tolylcyclopropylamino)ethoxy)pyrrolidin-3-yl)methyl)pyridin-2-amine]?
Answer: Ki (murine macrophage iNOS): 10 µM; Ki (rat nNOS): 140 nM

Question: What does the source list for `Cc1cc(N)nc(C[C@@H]2CNC[C@@H]2OCCNC2CC2c2cccc(Cl)c2)c1` (mixture of isomers) [(±) 2d, 6-(((3R,4R)-4-(2-((1S,2R/1R,2S)-2-(3-Clorophenyl)cyclopropylamino)ethoxy)pyrrolidin-3-yl)methyl)-4-methylpyridin-2-amine]?
Answer: Ki (murine macrophage iNOS): 0.86 µM; selectivity n/i (murine macrophage iNOS): 12; Ki (rat nNOS): 71 nM; Ki (bovine eNOS): 26 µM; selectivity n/e (bovine eNOS): 370

Question: With `Cc1cc(N)nc(C[C@@H]2CNC[C@@H]2OCCN[C@H]2C[C@@H]2c2cccc(F)c2)c1` [Compound 2b, 6-(((3R,4R)-4-(2-((1S,2R)-2-(3-Fluorophenyl)cyclopropylamino)ethoxy)pyrrolidin-3-yl)methyl)-4-methylpyridin-2-amine] as the compound, how does the Ki (murine macrophage iNOS) read?
Answer: The Ki was 12 µM.

Question: What about the Ki (rat nNOS) of the same compound?
Answer: Its Ki is 175 nM.
